According to ChEMBL document CHEMBL4138168, “Design and synthesis of novel thiobarbituric acid derivatives targeting both wild-type and BRAF-mutated melanoma cells” (Eur J Med Chem, 2018):
Calls of active or inactive are those of the source. The rule behind the calls is not given here.

Key:
CHL-1 [1] = assay: Induction of apoptosis in human CHL-1 cells harboring wild type BRAF assessed as increase in dead cells at 25 uM after 24 hrs by Calcein-AM/ethidium bromide staining-based fluorescence assay (reference value: 2%); format: functional
CHL-1 [2] = assay: Antiproliferative activity against human CHL-1 cells harboring wild type BRAF after 48 hrs by MTT assay; format: functional, cell-based; conditions: CHL-1, 48 h
How it was run: (§1)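 3,000 cells per well, grown at 37 °C (DMEM with 10% FBS and penicillin/streptomycin; HCT116 in McCoy's 5A). Cells exposed in triplicate to 0.5–25 μM compound for 48 h. MTT (5 mg/mL PBS stock) added for 3 h, formazan dissolved in DMSO, OD read at 570 nm minus 630 nm background. IC50 from non-linear regression of two independent experiments.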

UACC-903 [3] = assay: Induction of apoptosis in human UACC-903 cells harboring BRAF mutant assessed as increase in dead cells at 25 uM after 24 hrs by Calcein-AM/ethidium bromide staining-based fluorescence assay (reference value: 3%); format: functional
UACC-903 [4] = assay: Induction of apoptosis in human UACC-903 cells harboring BRAF mutant assessed as necrotic cells at 5 uM after 24 hrs by Annexin V/7-AAD staining-based assay (reference value: 0.12%); format: functional
UACC-903 [5] = assay: Induction of apoptosis in human UACC-903 cells harboring BRAF mutant assessed as viable cells at 25 uM after 24 hrs by Annexin V/7-AAD staining-based assay (reference value: 95.64%); format: functional; conditions: UACC-903, 24 h, read-out: Activity
UACC-903 [6] = assay: Induction of apoptosis in human UACC-903 cells harboring BRAF mutant assessed as late apoptotic cells at 25 uM after 24 hrs by Annexin V/7-AAD staining-based assay (reference value: 1.56%); format: functional
UACC-903 [7] = assay: Induction of apoptosis in human UACC-903 cells harboring BRAF mutant assessed as apoptotic dead cells level at 5 uM after 24 hrs by AAD dye containing caspase 3/7 activity assay (reference value: 3%); format: functional
UACC-903 [8] = assay: Induction of apoptosis in human UACC-903 cells harboring BRAF mutant assessed as apoptotic dead cells level at 25 uM after 24 hrs by AAD dye containing caspase 3/7 activity assay (reference value: 3%); format: functional
UACC-903 [9] = assay: Induction of apoptosis in human UACC-903 cells harboring BRAF mutant assessed as decrease in Bcl-xL level at 5 to 25 uM after 24 hrs by Western blot analysis; format: functional, cell-based
How it was run: (§2)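 2 × 10^6 cells treated with the indicated concentrations for 24 h. Whole-cell lysates run on SDS-PAGE, transferred to PVDF, probed with antibodies against apoptosis/survival proteins, and detected by enhanced chemiluminescence.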

UACC-903 [10] = assay: Induction of apoptosis in human UACC-903 cells harboring BRAF mutant assessed as decrease in survivin level at 5 to 25 uM after 24 hrs by Western blot analysis; format: functional, cell-based; how it was run: as §2
MDA-MB-231 = assay: Antiproliferative activity against ER/PR/HER2 deficient human MDA-MB-231 cells after 48 hrs by MTT assay; format: functional, cell-based; conditions: MDA-MB-231, 48 h; how it was run: as §1
HCT-116 = assay: Antiproliferative activity against human HCT116 cells after 48 hrs by MTT assay; format: functional, cell-based; conditions: HCT-116, 48 h; how it was run: as §1
[11] = Selectivity ratio of cytotoxicity against human MCF10A cells to cytotoxicity against human MCF7 cells; format: toxicity, cell-based; conditions: MCF10A cells versus MCF7 cells
CHL-1 [12] = assay: Induction of apoptosis in human CHL-1 cells harboring wild type BRAF assessed as decrease in survivin level at 5 to 25 uM after 24 hrs by Western blot analysis; format: functional, cell-based; how it was run: as §2

Row | Compound | Activity (CHL-1 [1]) [%] | IC50 (CHL-1 [2]) [µM] | Activity (UACC-903 [3]) | Activity (UACC-903 [4]) [%] | viability at 25 µM (UACC-903 [5]) [%] | Activity (UACC-903 [6]) [%] | Activity (UACC-903 [7]) [%] | Activity (UACC-903 [8]) [%] | Activity (UACC-903 [9]) | Activity (UACC-903 [10]) | IC50 (MDA-MB-231) [µM] | IC50 (HCT-116) [µM] | selectivity ratio [11] | Activity (CHL-1 [12])
1 | O=C1NC(=S)N(c2ccccc2)C(=O)/C1=C/C=C/c1cccs1 | 5 | 6.5 | 15 - 25% | 0.54 | 29.4 | 44.28 | 2.88 | 24.1 | Active | Active | 8.3 | 2.4 | 2 | Active
2 | O=C1NC(=S)NC(=O)C1=C/C=C/c1cccs1 | 65 | 7.2 | 70% | 0.4 | 25.8 | 40.54 | 3.94 | 43.88 | Active | Active | 7.6 | 7.7 | 2 | Active
